A short description of assay [1]: Resistance factor was determined using the ratio of cytotoxicity of both the cell lines. In kind it is functional.
The test system of the next assay is L1210. The assay can be described thus: Cytotoxicity against L1210/0 cell line of murine leukemia. In kind it is functional, cell-based, Mus musculus. Summed up: (§1)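 Murine leukemia L1210/0 (wild-type) or L1210/2 (cisplatin-resistant) cells in McCoy's 5a + 10% FCS with penicillin/streptomycin; 5 × 10⁴ cells/mL pre-cultured 24 h at 37 °C, 5% CO2. Then treated with at least three platinum concentrations (fresh water stocks diluted in medium). Cells counted in a counting chamber after 72 h. IC50 = concentration reducing growth to 50% of control; each concentration tested in ≥2 independent experiments.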

In the next assay the test system is L1210/2. The assay can be described thus: Cytotoxicity in cisplatin-resistant L1210/2 cell lines. In kind it is functional, cell-based, Mus musculus. In a few lines: as §1

In general, IC50 refers to the midpoint of a concentration-inhibition curve. A high value points to weaker potency.

For CISPLATIN [listing 1 of 2 here], in assay [1], the RF worked out at 3.1.

As to TRANSPLATIN [listing 1 of 2 here], the IC50 in the assay on L1210 came to 15.7 µM; with L1210/2, 22 µM.

For the sequence CISPLATIN [listing 2 of 2 here], the IC50 worked out at 1.5 µM with L1210 and 4.6 µM in the assay on L1210/2.

For TRANSPLATIN [listing 2 of 2 here], the RF in assay [1] was found to be 1.4.
